Data on 14 compounds can be found in PubChem BioAssay.

A short description of assay [1]: inhibitors of TNFa-induced NFkB p65 translocation, primary screen, imaging, HUVEC, MLSMR starter and 10KST1 sets (AID 438;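 active = inhibition above 20% together with a positive visual image hit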;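 also: compound added about 3h40 before a 20 min TNFalpha stimulation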;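 as to inhibition: signal is the nuclear over cytoplasmic p65 intensity ratio per well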). Conditions: HUVEC TNFa-induced p65 nuclear translocation; cell count: measured here: nuclei count (cytotoxicity indicator), at 2.08 µM; inhibition: at 2 µM, stronger effect = higher value, 0% TNFa-plus-vehicle, 100% no-TNFa wells.
Assay [2] is described as follows: reduction of polyQ htt aggregates in cells – imaging, exon1htt(103Q)mCFP cells, high-content imaging, primary screen (AID 483;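 active = visual image review flags a hit and inhibition of aggregation exceeds 20%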;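 also: compound exposure lasted 3 days before fixation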;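 as to nuclei count: percent of the per-plate median nuclei count of sample wells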). The settings on record: exon1htt(103Q)mCFP cell line, aggregate imaging, at 2 µM; inhibition of aggregation: stronger effect = higher value; nuclei count: measured here: cell count, toxicity.
Assay [3] in a line: endothelial E-selectin expression blockers – imaging, HUVEC, immunofluorescence, MLSMR starter and 10KST1 sets, primary screen (AID 487;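 active = visually confirmed hit in the image check and inhibition above 20%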;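 as to inhibition: signal is fraction of cell area covered by stained E-selectin grains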;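 as to nuclei count: 100% = median nuclei count of all wells on the same plate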). Conditions: HUVEC TNFalpha-induced E-selectin immunofluorescence imaging, at 2 µM; inhibition: stronger effect = higher value; nuclei count: measured here: cell number, toxicity.
In assay [4] the target is Voltage-gated potassium channel subunit beta-2 (Rattus norvegicus) (UniProt P62483). The assay can be described thus: inhibitors of rat Kvbeta2 reductase activity – biochemical, NADPH fluorescence, primary screen (AID 622;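 active = fluorescence slope higher than the sample average by over 3 SD, cut at about -0.22 in these data, passing the limit was not always enough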;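 also: slope of raw intensity against log time taken from 70 to 1610 s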). Conditions: recombinant KvBeta, 4-cyanobenzaldehyde reduction, at 10 µM, stronger effect = higher value.
Chain of Voltage-gated potassium channel subunit beta-2 (Rattus norvegicus) (P62483 whole entry, looked up): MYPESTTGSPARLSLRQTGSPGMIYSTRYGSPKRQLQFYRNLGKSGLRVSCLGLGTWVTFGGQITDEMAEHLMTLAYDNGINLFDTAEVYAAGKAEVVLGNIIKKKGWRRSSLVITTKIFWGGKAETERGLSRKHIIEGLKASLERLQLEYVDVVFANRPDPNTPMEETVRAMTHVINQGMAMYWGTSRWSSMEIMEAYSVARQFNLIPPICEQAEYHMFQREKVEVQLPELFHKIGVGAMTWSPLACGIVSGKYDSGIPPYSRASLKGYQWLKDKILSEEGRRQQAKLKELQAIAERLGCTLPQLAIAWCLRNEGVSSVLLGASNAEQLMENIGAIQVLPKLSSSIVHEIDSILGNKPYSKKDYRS
Assay [5] has the same target. Kind of assay: enhancers of rat Kvbeta2 NADPH turnover – biochemical, NADPH fluorescence, primary screen (AID 623;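 active = NADPH fluorescence slope more negative than the mean of all samples by about 3 SD, 99.7% confidence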;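 also: fluorescence intensity change per second fitted from 20 to 320 s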). The settings on record: Recombinant KvBeta, NADPH fluorescence decrease slope, 10 min; at 10 µM; stronger effect = lower value.
Assay [6] addresses Muscarinic acetylcholine receptor M4 (Homo sapiens) (UniProt P08173). Kind of assay: M4-linked GIRK flux change, two-sided – cell-based, HEK293 M4/GIRK, thallium flux, BTC-AM, M4 allosteric agonist project, primary screen (AID 625;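 active = fluorescence slope after compound addition differing from the mean of all tested samples at 99.7% confidence, mostly higher but some lower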;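 also: thallium influx through GIRK channels coupled to M4 in HEK293 cells with BTC-AM dye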). The settings on record: at 10 µM, actives lie on both sides. An outline of the steps:
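Material: HEK293 cells with M4 receptor and GIRK channels; Times: cells overnight at 37 °C, BTC-AM loading 1 h, reads 2 min total; Technique: kinetic BTC-AM fluorescence sampled at 1 Hz, 10 s pre-addition baseline; Read-out basis: slope over 15–24 s of trace normalized to starting intensity; Controls: carbachol positive, DMSO negative.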

Assay [7] can be described thus: blockers of RIG-like receptor reporter activation – cell-based, Sendai virus stimulus, luciferase, 10K MLSCN set, TLR/RLR signaling modifier project, primary screen (AID 602276).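 Also: firefly luciferase from ISG56 promoter only with Renilla not read in this screen; 0% = Sendai virus plus DMSO and 100% = medium plus DMSO without virus.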 The settings on record: HEK293 RL24 IRF3 luciferase reporter, at 10 µM, stronger effect = higher value. Background: Reporter assays use an easily measured gene product as a stand-in for the process of interest.

Assay [8] can be described thus: TLR3 IRF3 reporter activation blockers – cell-based, poly I:C stimulus, luciferase, 10K MLSCN set, primary screen (AID 602277;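 active = inhibition of the reporter signal at or above 50%; inactive = inhibition below 50%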). Conditions: HEK293-TLR3 RL24 IRF3 luciferase reporter, at 10 µM, stronger effect = higher value.

The source made the active and inactive calls.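 The calls were made as follows, unless noted: active = inhibition at or above 50% at 10 µM; inactive = inhibition below 50%.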

Chain of Muscarinic acetylcholine receptor M4 (Homo sapiens) (P08173 whole entry, looked up): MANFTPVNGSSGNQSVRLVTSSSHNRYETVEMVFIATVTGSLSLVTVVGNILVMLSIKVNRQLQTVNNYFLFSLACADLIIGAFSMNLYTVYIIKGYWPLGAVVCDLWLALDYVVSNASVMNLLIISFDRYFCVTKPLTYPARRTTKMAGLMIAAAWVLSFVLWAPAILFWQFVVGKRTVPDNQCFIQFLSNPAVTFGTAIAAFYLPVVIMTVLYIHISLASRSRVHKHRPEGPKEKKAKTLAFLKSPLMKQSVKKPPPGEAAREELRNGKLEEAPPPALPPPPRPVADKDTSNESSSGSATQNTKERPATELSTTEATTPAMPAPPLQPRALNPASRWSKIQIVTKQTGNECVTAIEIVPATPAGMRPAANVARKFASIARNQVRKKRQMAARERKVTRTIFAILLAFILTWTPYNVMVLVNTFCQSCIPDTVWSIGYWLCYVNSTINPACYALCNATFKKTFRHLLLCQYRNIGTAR

For `CCc1cc2c(=O)c(-c3ccc4c(c3)OCCO4)coc2cc1OC(=O)c1ccco1`, the cell count in assay [1] was determined as 637. Moreover, the inhibition (usually the relative decrease from the control value, in per cent) was -5.2% (inactive) in assay [1], -184% (inactive) in assay [3], -45.7% (inactive) in assay [7] and -122% (inactive) in assay [8]. Besides, the inhibition of aggregation in assay [2] was 4.7% (inactive). Besides, the nuclei count is 92.8% in assay [2] and 105% in assay [3]. Also, the fluorescence slope is -0.554 (inactive) in assay [4] and 0.00495 (inactive) in assay [6]. The NADPH fluorescence slope in assay [5] was -4.2e-05 (inactive).

Take `CCSC1=NCN(CCCC(=O)O)CN1`: the cell count in assay [1] was found to be 645. Also, the inhibition in assay [1] was 10.1% (inactive); in assay [3], -81.7% (inactive); in assay [7], 12.3% (inactive); in assay [8] it was 10.3% (inactive). Also, the inhibition of aggregation in assay [2] was 5.8% (inactive). Also, the values for the nuclei count in assay [2] and in assay [3] were 106% and 125%, respectively. Also, the fluorescence slope in assay [4] was -0.558 (inactive); in assay [6] it was 0.00489 (inactive). Also, the NADPH fluorescence slope in assay [5] is -4e-05 (inactive).

As for `Nc1nnc(-c2cc3ccccc3oc2=O)s1`, the cell count in assay [1] is 723. The inhibition in assay [1] was -6.8% (inactive); in assay [3], -72.3% (inactive); in assay [7] it was -3.81% (inactive); in assay [8], -27.9% (inactive). Further, the inhibition of aggregation in assay [2] was 2.5% (inactive). Also, the figures for the nuclei count in assay [2] and in assay [3] were 94% and 123%, respectively. In addition, the fluorescence slope in assay [4] was -0.0269 (inactive); in assay [6] it was 0.0038 (inactive). In addition, the NADPH fluorescence slope in assay [5] is -7.7e-06 (inactive).

On to `COc1cccc(NS(=O)(=O)c2cc(C)sc2C)c1`, for which the cell count in assay [1] was determined as 311. Moreover, the inhibition in assay [1] was -5.7% (inactive); in assay [3] it was -57% (inactive); in assay [7] it was 3.14% (inactive); in assay [8], 24.9% (inactive). The inhibition of aggregation in assay [2] is 3.3% (inactive). The nuclei count in assay [2] came to 93%; in assay [3] it was 113%. In addition, the fluorescence slope was -0.467 (inactive) in assay [4] and 0.00503 (inactive) in assay [6]. The NADPH fluorescence slope in assay [5] is -1.8e-05 (inactive).

Turning to `CCn1c(=O)cc(OCC(=O)Nc2cc(C)ccn2)c2ccccc21`, the cell count in assay [1] worked out at 300. For the same compound, the inhibition in assay [1] was -0.6% (inactive); in assay [3] it was -11.5% (inactive); in assay [7], 13.4% (inactive); in assay [8] it was 21.3% (inactive). For the same compound, the inhibition of aggregation in assay [2] was -7.1% (inactive). Also, the nuclei count in assay [2] came out at 101%; in assay [3] it was 126%. Also, the fluorescence slope in assay [4] was -0.537 (inactive); in assay [6] it was 0.00495 (inactive). In addition, the NADPH fluorescence slope in assay [5] was -5.7e-06 (inactive).

For `Oc1c(Cl)cc(Cl)c2c1NCCC2`, the cell count in assay [1] worked out at 313. Also, the inhibition was 0.4% (inactive) in assay [1], -47.5% (inactive) in assay [3], 11.2% (inactive) in assay [7] and 31.8% (inactive) in assay [8]. Further, in assay [2], the inhibition of aggregation is -13.1% (inactive). Besides, the nuclei count was 100% in assay [2] and 91.9% in assay [3]. Besides, the fluorescence slope in assay [4] was -0.466 (inactive); in assay [6], 0.00523 (inactive). For the same compound, in assay [5], the NADPH fluorescence slope is -3e-05 (inactive).

In the case of `CC(=O)N1C(=O)N(C)C2C1N(C(C)=O)C(=O)N2C` (centres undefined), the cell count in assay [1] came out at 395. In addition, the inhibition in assay [1] was 5.4% (inactive); in assay [3], -4.1% (inactive); in assay [7] it was 11.1% (inactive); in assay [8] it was 16.5% (inactive). The inhibition of aggregation in assay [2] is 7.3% (inactive). For the same compound, the values for the nuclei count in assay [2] and in assay [3] were 96.4% and 98.6%, respectively. For the same compound, the fluorescence slope was -0.574 (inactive) in assay [4] and 0.00666 (inactive) in assay [6]. In addition, the NADPH fluorescence slope in assay [5] was -5e-05 (inactive).

For the compound `CS(=O)(=O)N(CC(=O)NC1CC1)c1cccc(F)c1`, the cell count in assay [1] came to 387. In addition, the inhibition in assay [1] is -2.3% (inactive); in assay [3], -44.3% (inactive); in assay [7], 8.69% (inactive); in assay [8], 14.7% (inactive). The inhibition of aggregation in assay [2] is 0.3% (inactive). Besides, the nuclei count in assay [2] and in assay [3] was 113% throughout. Further, the fluorescence slope in assay [4] is -0.555 (inactive); in assay [6], 0.00595 (inactive). The NADPH fluorescence slope in assay [5] was -5e-05 (inactive).

As to `CCCCOc1cccc(NC(=O)CSc2nccn2C)c1`, the cell count in assay [1] was 397. In addition, the inhibition in assay [1] is 2.5% (inactive); in assay [3], 6.2% (inactive); in assay [7], -4.33% (inactive); in assay [8], -42.2% (inactive). Further, the inhibition of aggregation in assay [2] was 0.8% (inactive). Further, the nuclei count in assay [2] was determined as 96.8%; in assay [3], 108%. Further, the fluorescence slope in assay [4] was -0.318 (inactive); in assay [6], 0.00562 (inactive). For the same compound, the NADPH fluorescence slope in assay [5] is -3.3e-05 (inactive).

Take `CCc1ccccc1NC(=O)CSc1nc2n[nH]c(C)c2c(=N)n1-c1ccc(OC)cc1`: the cell count in assay [1] worked out at 453. In addition, the inhibition is 17.4% (inactive) in assay [1], 41.3% (inactive) in assay [3], 15.1% (inactive) in assay [7] and 20.3% (inactive) in assay [8]. In addition, the inhibition of aggregation in assay [2] is -1.3% (inactive). The nuclei count in assay [2] came to 104%; in assay [3], 103%. Besides, the fluorescence slope in assay [4] is -0.47 (inactive); in assay [6], 0.00766 (inactive). The NADPH fluorescence slope in assay [5] is -4.8e-05 (inactive).

In the case of `CC1N=C2c3ccccc3N=C(SCc3cc(=O)n4cc(Cl)ccc4n3)N2C1=O` (centres undefined), in assay [1], the cell count worked out at 346. For the same compound, the inhibition is 7.6% (inactive) in assay [1], 32.4% (inactive) in assay [3], 13.1% (inactive) in assay [7] and 18.7% (inactive) in assay [8]. The inhibition of aggregation in assay [2] was 18.8% (inactive). The nuclei count stood at 102% in assay [2] and 92.4% in assay [3]. The fluorescence slope was -0.478 (inactive) in assay [4] and 0.00478 (inactive) in assay [6]. Besides, in assay [5], the NADPH fluorescence slope is -0.0001 (inactive).

Regarding `COC(=O)c1cc(-c2c(C)nn(-c3ccccc3)c2C)n[nH]1`, the cell count in assay [1] amounted to 391. Besides, the inhibition in assay [1] was 1.1% (inactive); in assay [3] it was 8.5% (inactive); in assay [7], -13.2% (inactive); in assay [8], -66.7% (inactive). In addition, in assay [2], the inhibition of aggregation is -8.1% (inactive). For the same compound, the values for the nuclei count in assay [2] and in assay [3] were 111% and 95.5%, respectively. Further, the fluorescence slope in assay [4] was -0.447 (inactive); in assay [6] it was 0.00494 (inactive). For the same compound, the NADPH fluorescence slope in assay [5] is 2.5e-05 (inactive).

As to `Cc1oc2c(CN3CCCC3)c(O)ccc2c(=O)c1-c1ccccc1`, the cell count in assay [1] came to 243. The inhibition is 3.8% (inactive) in assay [1], -46% (inactive) in assay [3], 14% (inactive) in assay [7] and 24.5% (inactive) in assay [8]. Besides, the inhibition of aggregation in assay [2] was 6.5% (inactive). Moreover, the nuclei count in assay [2] was 96.3%; in assay [3], 97.7%. The figures for the fluorescence slope in assay [4] and in assay [6] were -0.0276 (active) and 0.00581 (inactive), respectively. The NADPH fluorescence slope in assay [5] was 8.9e-06 (inactive).

In the case of `Cc1cc(=O)oc2cc(Oc3ncccn3)ccc12`, the cell count in assay [1] worked out at 476. For the same compound, the inhibition is 2.4% (inactive) in assay [1], -29.9% (inactive) in assay [3], -6.46% (inactive) in assay [7] and -5.6% (inactive) in assay [8]. Moreover, in assay [2], the inhibition of aggregation is 9% (inactive). The nuclei count in assay [2] was found to be 93.1%; in assay [3] it was 111%. The values for the fluorescence slope in assay [4] and in assay [6] were -0.427 (inactive) and 0.00578 (inactive), respectively. Moreover, the NADPH fluorescence slope in assay [5] was -1.6e-05 (inactive).
